Measured values: ChEMBL document CHEMBL1221347, “Identification of 3',4',5'-trimethoxychalcone analogues as potent inhibitors of Helicobacter pylori-induced inflammation in human gastric epithelial cells” (Bioorg Med Chem Lett, 2010)
In brackets after ≈: the same amount, converted by molar mass. Activity calls are given as the source filed them. No cut-off for these calls is given here.

What was measured:
Helicobacter pylori [1] = experiment: Inhibition of sHelicobacter pylori adhesion into human AGS cells at 2.5 uM after 6 hrs; type: functional
In short: (§1)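 AGS cells, untreated or treated with compound, then infected with H. pylori at MOI 50 for 6 h. Bacterial adhesion to, or invasion into, the cells was measured. Compounds tested at 2.5, 5.0 and 10.0 µM. DMSO vehicle and antibiotic controls at 2.5 µM. Values are mean ± SD of at least six independent experiments; Student's t-test against DMSO-treated cells.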

Helicobacter pylori [2] = experiment: Inhibition of Helicobacter pylori-induced inflammation in human AGS cells assessed as reduction of NF-kappaB activity at 2.5 uM after 6 hrs by luciferase reporter gene assay relative to control; type: functional
In short: (§2)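 AGS cells transfected with an NF-κB luciferase reporter construct. Cells were treated with compound (2.5–10 µM) and infected with H. pylori, then luciferase expression was measured. Activity is expressed relative to DMSO-treated control. Antibiotics at 2.5 µM served as reference. Values are mean ± SD of at least three independent experiments.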

Helicobacter pylori [3] = experiment: Inhibition of Helicobacter pylori-induced inflammation in human AGS cells assessed as reduction of NF-kappaB activity at 10 uM after 6 hrs by luciferase reporter gene assay relative to control; type: functional; in short: as §2
Helicobacter pylori [4] = experiment: Antibacterial activity against multidrug-resistant Helicobacter pylori v1254; type: functional
In short: (§3)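 Minimum bactericidal concentration (MBC), expressed in µM, determined against H. pylori reference strain Hp 26695 and the clinical isolates v1254 and v1354. Both isolates are resistant to metronidazole and clarithromycin. Amoxicillin, clarithromycin and metronidazole served as standard antimicrobial comparators.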

Helicobacter pylori [5] = experiment: Antibacterial activity against multidrug-resistant Helicobacter pylori v1354; type: functional; in short: as §3
Helicobacter pylori [6] = experiment: Inhibition of Helicobacter pylori adhesion into human AGS cells at 5 uM after 6 hrs; type: functional; in short: as §1
AGS = experiment: Cytotoxicity against human AGS cells assessed as cell viability at 0.5 ug/ml by MTT assay; type: cell-based; conditions: in the assay text read “0.5 mg/ml” for “0.5 ug/ml”
In short: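 MTT viability assay on AGS human gastric epithelial cells, run at 0.5 mg/ml, the top concentration used in the H. pylori growth test.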

Helicobacter pylori [7] = experiment: Inhibition of Helicobacter pylori adhesion into human AGS cells at 10 uM after 6 hrs; type: functional; in short: as §1
Helicobacter pylori [8] = experiment: Inhibition of Helicobacter pylori-induced inflammation in human AGS cells assessed as reduction of IL-8 production at 5 uM by ELISA; type: functional
In short: (§4)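 IL-8 in culture supernatants measured from H. pylori-infected AGS cells pre-treated with compound at 2.5, 5.0 or 10.0 µM. Inhibition calculated against DMSO control-treated cells. Values are mean ± SD of at least three independent experiments.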

Helicobacter pylori [9] = experiment: Inhibition of Helicobacter pylori invasion into human AGS cells at 10 uM after 6 hrs; type: functional; in short: as §1
Helicobacter pylori [10] = experiment: Inhibition of Helicobacter pylori-induced inflammation in human AGS cells assessed as reduction of IL-8 production at 2.5 uM by ELISA; type: functional; in short: as §4
Helicobacter pylori [11] = experiment: Inhibition of Helicobacter pylori-induced inflammation in human AGS cells assessed as reduction of IL-8 production at 10 uM by ELISA; type: functional; in short: as §4
Helicobacter pylori [12] = experiment: Antibacterial activity against Helicobacter pylori Hp 26695; type: functional; in short: as §3
Helicobacter pylori [13] = experiment: Inhibition of Helicobacter pylori invasion into human AGS cells at 2.5 uM after 6 hrs; type: functional; in short: as §1
Helicobacter pylori [14] = experiment: Inhibition of Helicobacter pylori-induced inflammation in human AGS cells assessed as reduction of NF-kappaB activity after 6 hrs by luciferase reporter gene assay relative to control; type: functional; in short: as §2
Helicobacter pylori [15] = experiment: Inhibition of Helicobacter pylori invasion into human AGS cells at 5 uM after 6 hrs; type: functional; in short: as §1
Helicobacter pylori [16] = experiment: Inhibition of Helicobacter pylori-induced inflammation in human AGS cells assessed as reduction of NF-kappaB activity at 5 uM after 6 hrs by luciferase reporter gene assay relative to control; type: functional; in short: as §2

Structure (SMILES) | inhibition at 2.5 µM (Helicobacter pylori [1]) [%] | inhibition at 2.5 µM (Helicobacter pylori [2]) [%] | inhibition at 10 µM (Helicobacter pylori [3]) [%] | MBC (Helicobacter pylori [4]) [µM] | MBC (Helicobacter pylori [5]) [µM] | inhibition at 5 µM (Helicobacter pylori [6]) [%] | Activity (AGS) | inhibition at 5 µM (Helicobacter pylori [8]) [%] | inhibition (Helicobacter pylori [9]) | inhibition at 2.5 µM (Helicobacter pylori [10]) [%] | inhibition at 10 µM (Helicobacter pylori [11]) [%] | MBC (Helicobacter pylori [12]) [µM] | inhibition (Helicobacter pylori [13]) | inhibition (Helicobacter pylori [14]) | inhibition (Helicobacter pylori [15]) | inhibition (Helicobacter pylori [2]) | inhibition at 2.5 µM (Helicobacter pylori [13]) [%] | other results
COc1cccc(/C=C/C(=O)c2cc(OC)c(OC)c(OC)c2)c1OC | 66.6 | 39.8 | 90.6 | 50 (≈ 17.9 µg/mL) | 25 (≈ 8.96 µg/mL) | 73.3 | Non-toxic | 65.2 | Active | 24.6 | 87 | 25 (≈ 8.96 µg/mL) | inactive | Dose-dependent effect | Active | – | – | inhibition at 10 µM (Helicobacter pylori [7]): 99.9%
Cc1ncc([N+](=O)[O-])n1CCO [METRONIDAZOLE] | – | – | – | 400 (≈ 68.5 µg/mL) | 800 (≈ 137 µg/mL) | – | – | – | – | – | 81.9 | 25 (≈ 4.28 µg/mL) | – | – | – | inactive | 20 | –
CC1(C)S[C@@H]2[C@H](NC(=O)[C@H](N)c3ccc(O)cc3)C(=O)N2[C@H]1C(=O)O [AMOXICILLIN] | – | – | – | 12.5 (≈ 4.57 µg/mL) | 12.5 (≈ 4.57 µg/mL) | – | – | – | – | – | 81.9 | 12.5 (≈ 4.57 µg/mL) | – | – | – | inactive | > 90 | –
COc1ccc(/C=C/C(=O)c2cc(OC)c(OC)c(OC)c2)cc1 | – | 14.7 | 66 | 100 (≈ 32.8 µg/mL) | 100 (≈ 32.8 µg/mL) | – | Non-toxic | 23.4 | Active | 8 | 59.4 | 100 (≈ 32.8 µg/mL) | inactive | Dose-dependent effect | Active | – | – | inhibition (Helicobacter pylori [6]): Active; inhibition (Helicobacter pylori [7]): Active
CC[C@H]1OC(=O)[C@H](C)[C@@H](O[C@H]2C[C@@](C)(OC)[C@@H](O)[C@H](C)O2)[C@H](C)[C@@H](O[C@@H]2O[C@H](C)C[C@H](N(C)C)[C@H]2O)[C@](C)(OC)C[C@@H](C)C(=O)[C@H](C)[C@@H](O)[C@]1(C)O [CLARITHROMYCIN] | – | – | – | 50 (≈ 37.4 µg/mL) | 25 (≈ 18.7 µg/mL) | – | – | – | – | – | 81.9 | 1.6 (≈ 1.2 µg/mL) | – | – | – | inactive | > 90 | –
COc1cc(/C=C/C(=O)c2cc(OC)c(OC)c(OC)c2)ccc1O | 88.2 | 86.1 | 99.9 | 12.5 (≈ 4.3 µg/mL) | 12.5 (≈ 4.3 µg/mL) | 98.8 | Non-toxic | – | – | – | – | 12.5 (≈ 4.3 µg/mL) | – | Dose-dependent effect | – | – | 57.6 | inhibition at 5 µM (Helicobacter pylori [16]): 98.6%; inhibition at 10 µM (Helicobacter pylori [9]): 100%; inhibition at 5 µM (Helicobacter pylori [15]): 91%
